Pf Dd2 growth = inhibitors of Plasmodium falciparum Dd2 growth; P. falciparum Dd2 growth, SYBR Green, 72 h; hits give low values; activity change, % at 10 µM; hit rate 2.3% among 94,000; AID 1159554; in the data active = activity change below about -80%; inconclusive = no clear call, values can overlap the other calls
IDH1 R132H inh = IDH1 R132H (human) inhibition. O75874. IDH1 R132H reductase, diaphorase/resazurin fluorescence, 60 min. inhibition, % at 10 µM. hit rate 0.18% among 70,000; in the data active = inhibition above about 34%; inconclusive = no clear call, values can overlap the other calls; inactive = below about 11%;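 also: 0% = DMSO and 100% = no enzyme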
Target sequence (O75874 whole entry R132H): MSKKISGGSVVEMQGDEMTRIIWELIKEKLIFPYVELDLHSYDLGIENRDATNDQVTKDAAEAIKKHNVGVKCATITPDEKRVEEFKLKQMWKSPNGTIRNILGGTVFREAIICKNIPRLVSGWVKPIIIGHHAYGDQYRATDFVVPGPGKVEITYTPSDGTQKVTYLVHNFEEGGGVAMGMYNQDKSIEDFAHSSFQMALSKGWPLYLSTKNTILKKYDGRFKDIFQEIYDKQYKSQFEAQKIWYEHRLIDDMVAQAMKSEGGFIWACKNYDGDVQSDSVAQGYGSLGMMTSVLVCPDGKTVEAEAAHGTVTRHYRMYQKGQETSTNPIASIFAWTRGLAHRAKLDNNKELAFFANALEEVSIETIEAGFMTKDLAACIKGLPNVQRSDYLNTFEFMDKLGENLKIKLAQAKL
KDM4C inh = blocks human GASC-1 (KDM4C) demethylase activity | hit rate 0.15% among 96,000 | inhibition, % at 12.5 µM | Q9H3R0 | GST-KDM4C 2-372, H3K9me3 peptide, LANCE TR-FRET;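 active = mean replicate inhibition above about 25%, with at least 55% of replicates also reaching it, limit read from the data, passing the limit was not always enough; inconclusive = only one of those two conditions met; inactive = neither condition met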
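Test system: N-terminal GST-fused human GASC-1 (KDM4C) fragment, residues 2-372; quantity: GASC-1 enzyme at 10 nM final in reaction; dosing: single dose; schedule: 30 min demethylation and 1 h detection at room temperature; signal: LANCE TR-FRET, excitation 340 nm, emissions 618 and 671 nm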
T cruzi growth-1 = blocks T. cruzi growth in NIH3T3 culture; T. cruzi beta-gal in NIH3T3, GalScreen luminescence, 90 h; hit rate 5.9% among 77,000; inhibition, % at 8.34 µM;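 active = mean inhibition above about 93%, with at least 55% of replicates each passing it, limit read from the data, passing the limit was not always enough; inconclusive = only one of those two conditions holds; inactive = neither condition holds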
T cruzi growth-2 = inhibitors of T. cruzi proliferation | shares compounds with T cruzi growth-1 | T. cruzi beta-gal in NIH3T3, GalScreen luminescence, 90 h | inhibition, % at 8.35 µM | hit rate 72% among 5,600;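 active = mean replicate inhibition above about 95% and at least 55% of replicates individually reaching it, limit read from the data; inconclusive = only one of the two criteria is met; inactive = neither criterion is met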
T cruzi growth-3 = Trypanosoma cruzi proliferation inhibition; inhibition, % at 2.09 µM; hit rate 21% among 5,600; T. cruzi beta-gal in NIH3T3, GalScreen luminescence, 90 h; shares compounds with T cruzi growth-1; AID 651740;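 active = mean inhibition above about 95%, with at least 55% of replicates also reaching it, limit read from the data; inconclusive = meets just one of the two conditions; inactive = meets neither condition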;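 also: plate controls were neutral control median for no effect and positive control median for full effect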
3T3 cytotox = NIH/3T3 (mouse) viability loss; AID 651742; NIH/3T3 viability, CellTiter-Glo ATP luminescence, 90 h; shares compounds with T cruzi growth-1; hit rate 14% among 5,600; cytotoxicity (signal decrease), % at 8.35 µM;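 active = mean signal decrease across replicates above about 35% based on untreated-well scatter, with enough replicates individually passing, limit read from the data; inconclusive = no rule stated though some were filed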;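 also: 0% = median of neutral control wells and 100% = median of positive control wells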
3T3 cytotox 2 = NIH/3T3 (mouse) viability loss; inhibition, % at 24.9 µM; NIH/3T3 viability, CellTiter-Glo ATP luminescence, 90 h; shares compounds with T cruzi growth-1; hit rate 56% among 5,600;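 active = mean loss of cell viability signal at or above a set limit, and enough replicates individually reaching it; inconclusive = meets only the mean limit or only the replicate share; inactive = meets neither condition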;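 also: 0% = median of neutral control wells and 100% = median of positive control wells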
An asterisk follows results filed as active; ? = inconclusive; / = no result shown. In the library only some 5.8% were active in any assay of this set; here they are far more common.

SMILES	Pf Dd2 growth	IDH1 R132H inh	KDM4C inh	T cruzi growth-1	T cruzi growth-2	T cruzi growth-3	3T3 cytotox	3T3 cytotox 2
O=C(NCCc1ccncc1)[C@@H]1[C@@H](CO)[C@@H]2Cn3c(ccc(-c4cccc(F)c4)c3=O)[C@H]1N2	9	/	-1	20	/	/	/	/
O=S(=O)(c1cccs1)N1CCCCN2[C@H](CO)[C@@H](c3ccc(/C=C/c4ccccc4)cc3)[C@@H]2C1	8	/	1	97*	105*	42	26	23
Cc1ccccc1S(=O)(=O)N1CCCCN2[C@H](CO)[C@@H](c3ccc(-c4ccccc4)cc3)[C@@H]2C1	3	/	/	102*	98*	80	36*	45*
Cc1ccc(S(=O)(=O)N(C)C[C@H]2OCCCC[C@@H](C)Oc3ccc(NC(=O)Cc4ccccc4)cc3C(=O)N([C@@H](C)CO)C[C@@H]2C)cc1	-77	1	-1	112*	106*	88	26	49*
O=C(Nc1cccc(F)c1)N[C@@H]1CC[C@H](CCNS(=O)(=O)c2cccc(Cl)c2)O[C@@H]1CO	-20	-1	0	153*	18	8	-1	1
C[C@H](CO)N1C[C@H](C)[C@@H](CN(C)Cc2ccc3c(c2)OCO3)Oc2ccc(N(C)C)cc2C1=O	-4	-1	5	74	/	/	/	/
O=C(c1ccccc1F)N1CC[C@@H]2[C@H]1c1cc(-c3ccc(F)cc3)ccc1N[C@@H]2CO	5	/	-1	94	/	/	/	/
CC(C)C#Cc1ccc([C@@H]2[C@@H](CO)N3CCCCN(S(=O)(=O)Cc4ccccc4)C[C@H]23)cc1	-5	/	0	117*	107*	80	23	105*
N#C[C@H]1[C@H](c2ccc(-c3ccccc3F)cc2)[C@H](CO)N1C(=O)c1ccccn1	-34	/	4	21	/	/	/	/
O=C(O)C[C@@H]1C[C@H]2c3cc(NS(=O)(=O)c4ccccc4)ccc3O[C@H]2[C@@H](CO)O1	11	0	-1	-20	/	/	/	/
C[C@@H]1CN([C@@H](C)CO)C(=O)Cc2cc(NC(=O)c3ccncc3)ccc2O[C@H]1CN(C)Cc1ccc(-c2ccccc2)cc1	-66	1	-2	109*	104*	111*	28	103*
CC(C)NC(=O)N1CCCCN2[C@H](C1)[C@H](c1ccc(C#Cc3ccccc3F)cc1)[C@@H]2CO	1	/	-1	70	/	/	/	/
COCC(=O)N1CC2(CCN(Cc3ccccc3Cl)CC2)c2c([nH]c3cc(OC)ccc23)[C@@H]1CO	-48	/	1	/	/	/	/	/
C[C@@H]1CN([C@H](C)CO)S(=O)(=O)c2ccc(C#CC3CC3)cc2O[C@@H]1CN(C)C(=O)c1ccccc1	-39	0	-2	?	106*	63	33	51*
COc1ccccc1N(CC(=O)Nc1ccc(I)cc1C)S(C)(=O)=O	/	0	/	/	/	/	/	/
COc1ccc(CN(C)C[C@H]2Oc3c(NC(=O)c4ccc(-c5nccs5)cc4)cccc3C(=O)N([C@H](C)CO)C[C@@H]2C)cc1	-60	-1	1	9	/	/	/	/
C[C@H](CO)N1C[C@H](C)[C@@H](CN(C)Cc2cccc(F)c2)Oc2ncc(C#CCN(C)C)cc2C1=O	-31	0	3	-75	/	/	/	/
C[C@H]1CN([C@@H](C)CO)C(=O)c2cc(Br)cnc2O[C@H]1CN(C)C(=O)c1ccccc1F	9	-2	0	-31	/	/	/	/
Cc1ccc(S(=O)(=O)N(C)C[C@@H]2Oc3cc(-c4cccc(F)c4)ccc3S(=O)(=O)N([C@H](C)CO)C[C@@H]2C)cc1	-53	/	0	127*	105*	?	?	43*
Cc1noc(C)c1S(=O)(=O)Nc1ccc2c(c1)CC(=O)N([C@@H](C)CO)C[C@H](C)[C@H](CN(C)C(=O)Nc1ccc(C(F)(F)F)cc1)O2	20	-4	-1	6	/	/	/	/
C[C@H]1CN([C@@H](C)CO)S(=O)(=O)c2ccc(C#Cc3ccc(F)cc3)cc2O[C@@H]1CN(C)S(=O)(=O)c1cn(C)cn1	-63	0	/	122*	103*	101*	46*	49*
O=S(=O)(c1cccs1)N1CCCCN2[C@H](C1)[C@H](c1ccc(-c3ccccc3)cc1)[C@@H]2CO	10	/	-1	101*	108*	94	15	?
C[C@H]1CCCCO[C@@H](CN(C)Cc2ccc(C(F)(F)F)cc2)[C@@H](C)CN([C@@H](C)CO)C(=O)c2cc(NC(=O)C3CCCCC3)ccc2O1	-52	/	-1	?	98*	95	23	26*
C[C@@H]1CN([C@@H](C)CO)S(=O)(=O)c2ccc(-c3ccc(C(=O)N(C)C)cc3)cc2O[C@@H]1CN(C)Cc1ccc2c(c1)OCO2	-48	0	-1	?	90	81	26	92*
O=C(Cn1nnc2ccccc21)NCCN1CCCC1	/	-1	/	/	/	/	/	/
SMILES	Pf Dd2 growth	IDH1 R132H inh	KDM4C inh	T cruzi growth-1	T cruzi growth-2	T cruzi growth-3	3T3 cytotox	3T3 cytotox 2
Cc1noc(C)c1NC(=O)N(C)C[C@@H]1OCCCC[C@@H](C)Oc2ccc(NC(=O)Cc3ccccc3)cc2C(=O)N([C@@H](C)CO)C[C@H]1C	28	/	-1	9	/	/	/	/
O=C(c1ccccc1)N1CC[C@@H]2[C@H]1c1cc(-c3ccccc3F)ccc1N[C@@H]2CO	-26	/	8	110*	100*	83	21	30*
CC(C)NC(=O)Nc1cccc2c1O[C@H](CN(C)S(=O)(=O)c1cccs1)[C@H](C)CN([C@H](C)CO)C2=O	26	2	-1	7	/	/	/	/
COc1ccc(NC(=O)N(C)C[C@H]2Oc3cc(C#CCC(C)C)ccc3S(=O)(=O)N([C@@H](C)CO)C[C@H]2C)cc1	-55	-1	/	100*	108*	73	-18	58*
C[C@H]1CCCCO[C@@H](CN(C)S(=O)(=O)c2ccc(Cl)cc2)[C@@H](C)CN([C@@H](C)CO)C(=O)c2cc(NC(=O)CCC(F)(F)F)ccc2O1	-83*	/	0	117*	110*	73	-20	16
O=S(=O)(c1cccs1)N1CCCCN2[C@H](C1)[C@@H](c1ccc(Br)cc1)[C@@H]2CO	14	/	0	103*	104*	15	?	11

Screens from PubChem BioAssay.
